# High-throughput results from PubChem BioAssay.
# XBP1 UPR activ = activators of adaptive XBP1 UPR arm, primary screen, cell-based, CHO-XBP1 luciferase reporter, luminescence, uHTS. activation, % at 20 µM. IRE1-XBP1 UPR activation; percent of tunicamycin response, DMSO as zero. AID 463104, 2010. 0.33% of 330,000 active;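 active = versus positive control, 20 µM dose yields 30% or more activation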;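 note: 100% = tunicamycin at 10 µg/mL and 0% = DMSO only wells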
#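 Signal: luciferase luminescence; Assay system: CHO-XBP1 luciferase reporter cells; Amount: one thousand reporter cells per well; Dosing: 20 µM single concentration, DMSO 1%; Benchmarks: high control tunicamycin 10 µg/mL final, low control DMSO vehicle only; Schedule: 6 h compound exposure at 37 °C, 5% CO2; Evaluation: percent activation relative to tunicamycin reference.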
# CHOP inhibitor = inhibitors of CHOP promoter induction, primary screen, cell-based, unfolded protein response, luciferase reporter; CHO-K1 CHOP-promoter luciferase, tunicamycin-induced, 15-18 h; inhibition, % at 10 µM; 3.8% of 220,000 active;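 active = compounds that reduced the stress-induced luciferase reporter signal by more than about 70% of percent inhibition, limit read from the data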;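 note: 0% = tunicamycin plus vehicle and 100% = wells without tunicamycin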
# TLR9-MyD88 block = inhibitors of TLR9-MyD88 association in cells, primary screen, cell-based, CHO, BLA complementation, fluorescence. Toll-like receptor 9 (Homo sapiens) + Myeloid differentiation primary response protein …. 0.21% of 340,000 active. AID 504734, 2011. CCF4 FRET ratio. inhibition, % at 4.98 µM;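 active = inhibition above the mean over all tested compounds plus 3 SD, cut at about 21% in these data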;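 note: 0% = DMSO only wells and 100% = clavulanate BLA inhibitor control wells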
# NOD2-RIPK2 inh = NOD2-RIPK2 binding disruptors in cells, primary screen, fluorescence, CHO cells, BLA complementation; inhibition, % at 4.98 µM; CCF4 ratio; 0.38% of 360,000 active; Receptor-interacting serine/threonine-protein kinase 2 (Homo sapiens), O43353; in the data active = inhibition above about 21%;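 note: 0% = vehicle only and 100% = reference blocker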
# TLR4 MyD88 comp = inhibitors of TLR4-MyD88 association in cells, primary screen, cell-based, HeLa CL3-4, BLA complementation, FRET ratio | HeLa CL3-4 TLR4/MyD88 BLA complementation | inhibition, % at 8.4 µM | 0.18% of 200,000 active | AID 861, 2007; in the data active = inhibition above about 25%;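 note: 0% = vehicle and 100% = reference inhibitor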
# Target sequence (O00206 whole entry, looked up): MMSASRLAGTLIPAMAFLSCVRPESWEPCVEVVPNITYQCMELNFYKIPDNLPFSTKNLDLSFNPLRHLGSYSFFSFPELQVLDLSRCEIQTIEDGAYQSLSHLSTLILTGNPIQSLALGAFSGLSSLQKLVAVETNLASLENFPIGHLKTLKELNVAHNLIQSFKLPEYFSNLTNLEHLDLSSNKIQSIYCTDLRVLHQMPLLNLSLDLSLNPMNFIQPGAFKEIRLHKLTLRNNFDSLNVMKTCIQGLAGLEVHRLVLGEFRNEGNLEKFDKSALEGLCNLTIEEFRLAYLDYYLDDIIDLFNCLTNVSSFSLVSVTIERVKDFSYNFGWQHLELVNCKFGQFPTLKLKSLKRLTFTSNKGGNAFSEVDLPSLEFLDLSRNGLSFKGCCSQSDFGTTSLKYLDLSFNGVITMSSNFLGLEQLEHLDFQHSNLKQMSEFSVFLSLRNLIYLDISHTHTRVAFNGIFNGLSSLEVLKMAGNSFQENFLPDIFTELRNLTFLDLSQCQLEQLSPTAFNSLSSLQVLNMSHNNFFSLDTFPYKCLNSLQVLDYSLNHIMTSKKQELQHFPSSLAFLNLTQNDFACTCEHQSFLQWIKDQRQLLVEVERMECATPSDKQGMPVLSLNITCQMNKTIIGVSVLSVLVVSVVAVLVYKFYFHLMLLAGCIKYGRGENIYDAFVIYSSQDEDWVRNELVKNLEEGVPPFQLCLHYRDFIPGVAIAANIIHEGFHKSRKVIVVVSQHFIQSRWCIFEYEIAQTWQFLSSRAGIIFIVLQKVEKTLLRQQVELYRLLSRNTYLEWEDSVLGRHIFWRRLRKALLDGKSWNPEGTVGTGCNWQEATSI
# Target sequence (Q99836 whole entry, looked up): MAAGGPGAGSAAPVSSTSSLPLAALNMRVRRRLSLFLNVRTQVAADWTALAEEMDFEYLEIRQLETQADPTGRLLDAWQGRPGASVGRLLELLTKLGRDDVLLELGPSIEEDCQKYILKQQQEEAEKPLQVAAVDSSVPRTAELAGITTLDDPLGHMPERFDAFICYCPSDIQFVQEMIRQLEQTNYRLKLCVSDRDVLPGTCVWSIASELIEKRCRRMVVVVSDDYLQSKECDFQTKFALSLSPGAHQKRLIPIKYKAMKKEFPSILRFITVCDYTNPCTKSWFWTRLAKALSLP
# UPR CHOP act = activators of apoptotic CHOP UPR arm, primary screen, cell-based, CHO-CHOP luciferase reporter, luminescence, uHTS. 0.34% of 330,000 active. UPR activation; percent of tunicamycin response over DMSO baseline. activation, % at 10 µM. AID 449763, 2010;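 active = at 10 µM dose, activation of 40% or more, normalized to positive control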;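 note: 100% = tunicamycin at 10 µg/mL and 0% = DMSO alone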
#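 Assay system: CHO-CHOP cells, stable luciferase reporter of PERK-eIF2a-CHOP signalling / Buffer or medium: F12 plus 10% serum / Compound dosing: one dose, 10 µM in 0.5% DMSO / Times: 6 h compound treatment, 37 °C / Technique: luciferase luminescence / Read-out: % reporter activation, DMSO baseline versus tunicamycin full activation / Benchmarks: tunicamycin and DMSO controls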
# CHOP inh conf = retest of CHOP induction inhibitors, confirmation, cell-based | shares compounds with CHOP inhibitor | CHO-CHOP promoter luciferase reporter, tunicamycin-induced, luminescence | inhibition, % at 10 µM | 45% of 2,100 active | AID 504437, 2011;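 active = mean of three repeat readings of reporter signal inhibition above a set limit, cut at about 70% in these data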;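 note: 0% = tunicamycin plus vehicle and 100% = wells lacking tunicamycin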
# CHOP UPR conf = activators of apoptotic CHOP UPR arm, confirmation, cell-based, CHO-CHOP luciferase reporter, single concentration | shares compounds with UPR CHOP act | CHO-CHOP cells, CHOP-luciferase reporter luminescence; percent of tunicamycin response, DMSO as zero | activation, % at 10 µM | 64% of 1,000 active; in the data active = activation above about 33%;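 note: 0% = DMSO wells and 100% = tunicamycin 10 µg/mL wells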
# UPR XBP1 confirm = IRE1-XBP1 UPR arm activators, confirmation, cell-based, CHO-XBP1 luciferase reporter, luminescence, single concentration. AID 485299, 2010. shares compounds with XBP1 UPR activ. 63% of 1,000 active. activation, % at 20 µM;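 active = reporter signal at least 30% of the positive control's activation in two or more of four replicate wells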;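 note: plate controls were DMSO negative control for no effect and tunicamycin 10 µg/mL positive control for full effect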
# * hit, by the source's call; . = no result shown. The full list was thinned out, with hits kept by preference.
SMILES,XBP1 UPR activ,CHOP inhibitor,TLR9-MyD88 block,NOD2-RIPK2 inh,TLR4 MyD88 comp,UPR CHOP act,CHOP inh conf,UPR XBP1 confirm,others
COc1ccc(N=c2oc3ccc(OC)cc3cc2-c2nc3ccccc3[nH]2)cc1,84*,102*,10,-2,-7,135*,107*,133*,CHOP UPR conf=147*
CC(C)(C)C(=O)NC(=S)NNC(=O)C(c1ccccc1)c1ccccc1,43*,106*,5,9,4,12,121*,48*,
CCCCOC(=O)c1ccc(O)cc1,1,0,2,10,-2,2,.,.,
COc1ccc(-c2coc3cc(OC(C)=O)ccc3c2=S)cc1,.,.,1,-13,.,.,.,.,
COc1ccc(CNc2nc(C)c([N+](=O)[O-])c(C)c2C#N)cc1,2,20,-16,-12,-6,0,.,.,
CCSc1ncnc2c1oc1ccccc12,2,47,13,-3,-13,1,.,.,
O=C(c1cccc(OCc2ccccc2)c1)N1CCOCC1,-1,0,6,0,5,1,.,.,
Cc1ccc(S(=O)(=O)c2cc3ccccc3oc2=O)cc1,-2,12,-4,3,6,-1,.,.,
COc1cc(/C=C(\C#N)C(=O)Nc2cccc(C(=O)O)c2)ccc1OCc1ccc(Cl)cc1,4,.,-1,2,.,6,.,.,
COc1cccc(Oc2nnnn2-c2ccccc2)c1,2,-5,-5,-125,10,5,.,.,
CCOC(=O)c1cnc(-n2nc(C)cc2C)nc1NC1CCCCC1,40*,106*,1,-2,12,99*,117*,12,CHOP UPR conf=34*
CCOc1ccc2nc(NC3=NC(c4ccc(OC)cc4)CC(=O)N3)nc(C)c2c1 (configuration not stated),133*,106*,-10,1,3,30,-33,167*,
Cc1ccc(S(=O)(=O)N(C)c2ccc3c(c2)C(=O)c2ccccc2-3)cc1,.,.,.,-19,.,.,.,.,
COc1ccc(-c2nc(-c3ccc(Br)o3)no2)cc1OC,9,45,0,1,-4,8,.,.,
CC(C)c1ccc(-c2cc(C(=O)N3N=C(C(F)F)CC3(O)C(F)F)c3ccccc3n2)cc1 (configuration not stated),39*,99*,2,6,-13,4,105*,13,
CCc1nc2ccc(C(=O)NCCC(C)C)cn2c1N(C)Cc1ccc(OC)cc1,.,.,.,0,.,.,.,.,
Fc1ccc(Nc2nc(NCc3ccco3)c3ccccc3n2)cc1,31*,97*,5,-3,.,27,73*,33*,
CCOC(=O)C1(C)CCCCN1C(=O)c1ccnc(Cl)c1 (configuration not stated),.,.,.,7,.,.,.,.,
Cc1ccc(-c2[nH]ncc2/C=N/n2c(COc3ccccc3)nc3ccccc3c2=O)cc1,37*,99*,-6,-4,-6,5,108*,45*,
